Source: ChEMBL document CHEMBL4011654, “Mitochondria-Targeted Lupane Triterpenoid Derivatives and Their Selective Apoptosis-Inducing Anticancer Mechanisms” (J Med Chem, 2017)

What was measured:
K562 = experiment: Cytotoxicity against human K562 cells assessed as cell growth inhibition after 48 hrs by MTT assay; type: functional, cell-based; conditions: K562, 48 h
How it was run: (§1)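 Suspension cells seeded at 5000/well (HL-60 in IMDM, K562 in RPMI, both with 10% FBS) and treated. MTT then added for 4 h at 37 °C; plates centrifuged at 3000 rpm for 30 min, medium removed, DMSO added, OD570 read. IC50 taken as concentration giving 50% growth inhibition; triplicate.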

HL-60 = experiment: Cytotoxicity against human HL60 cells assessed as cell growth inhibition after 48 hrs by MTT assay; type: functional, cell-based; conditions: HL-60, 48 h; how it was run: as §1
ECa-109 cell line = experiment: Cytotoxicity against human ECA109 cells assessed as cell growth inhibition after 48 hrs by MTT assay; type: functional, cell-based; conditions: ECa-109, 48 h
How it was run: (§2)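 Adherent cells seeded at 5000/well, left 16−24 h, then exposed 48 h at 37 °C, 5% CO2 in RPMI with 10% FBS. Medium refreshed, MTT added for 4 h at 37 °C, medium removed, formazan dissolved in DMSO, OD570 read. IC50 taken as concentration inhibiting growth by 50%; triplicate.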

A549 = experiment: Cytotoxicity against human A549 cells assessed as cell growth inhibition after 48 hrs by MTT assay; type: functional, cell-based; conditions: A549, 48 h; how it was run: as §2
HepG2 = experiment: Cytotoxicity against human HepG2 cells assessed as cell growth inhibition after 48 hrs by MTT assay; type: functional, cell-based; conditions: HepG2, 48 h; how it was run: as §2
L02 = experiment: Cytotoxicity against human HL-7702 cells assessed as cell growth inhibition after 48 hrs by MTT assay; type: cell-based; conditions: L02, 48 h; how it was run: as §2

O=C(O)CCCC[P+](c1ccccc1)(c1ccccc1)c1ccccc1
IC50 (K562): > 200 µM
IC50 (HL-60): 118 µM
IC50 (ECa-109 cell line): 112 µM
IC50 (A549): 172 µM
IC50 (HepG2): 158 µM
IC50 (L02): > 200 µM

C=C(C)[C@@H]1CC[C@]2(C(=O)OCC)CC[C@]3(C)[C@H](CC[C@@H]4[C@@]5(C)CC[C@H](OC(=O)CCCC[P+](c6ccccc6)(c6ccccc6)c6ccccc6)C(C)(C)[C@@H]5CC[C@]43C)[C@@H]12
IC50 (K562): 4.03 µM
IC50 (HL-60): 2.75 µM
IC50 (ECa-109 cell line): 6.04 µM
IC50 (A549): 4.79 µM
IC50 (HepG2): 4.54 µM
IC50 (L02): 7.85 µM

C=C(C)[C@@H]1CC[C@]2(C(=O)OC)CC[C@]3(C)[C@H](CC[C@@H]4[C@@]5(C)CC[C@H](OC(=O)CCCC[P+](c6ccccc6)(c6ccccc6)c6ccccc6)C(C)(C)[C@@H]5CC[C@]43C)[C@@H]12
IC50 (K562): 3.58 µM
IC50 (HL-60): 3.11 µM
IC50 (ECa-109 cell line): 4.75 µM
IC50 (A549): 4.99 µM
IC50 (HepG2): 4.35 µM
IC50 (L02): 6.3 µM

C=C(C)[C@@H]1CC[C@]2(CO)CC[C@]3(C)[C@H](CC[C@@H]4[C@@]5(C)CC[C@H](O)C(C)(C)[C@@H]5CC[C@]43C)[C@@H]12 [BETULIN]
IC50 (K562): 12.9 µM
IC50 (HL-60): 30.9 µM
IC50 (ECa-109 cell line): 26.6 µM
IC50 (A549): 18.2 µM
IC50 (HepG2): 10.7 µM
IC50 (L02): 26.8 µM

C=C(C)[C@@H]1CC[C@]2(C(=O)O)CC[C@]3(C)[C@H](CC[C@@H]4[C@@]5(C)CC[C@H](O)C(C)(C)[C@@H]5CC[C@]43C)[C@@H]12 [BETULINIC ACID]
IC50 (K562): 22 µM
IC50 (HL-60): 18.5 µM
IC50 (ECa-109 cell line): 28.1 µM
IC50 (A549): 17.1 µM
IC50 (HepG2): 25.3 µM
IC50 (L02): 35.1 µM
